pIC50: −log10 of the molar value. Some results are limits rather than exact numbers.

In ChEMBL document CHEMBL1156993, “Benzyl prolinate derivatives as novel selective KCC2 blockers” (Bioorg Med Chem Lett, 2010) one finds IC50 and inhibition data, which are given here for 24 compounds.

The first test has as its target T1, Solute carrier family 12 member 5 (Rattus norvegicus, UniProt Q63633).
T1 sequence (Q63633 whole entry): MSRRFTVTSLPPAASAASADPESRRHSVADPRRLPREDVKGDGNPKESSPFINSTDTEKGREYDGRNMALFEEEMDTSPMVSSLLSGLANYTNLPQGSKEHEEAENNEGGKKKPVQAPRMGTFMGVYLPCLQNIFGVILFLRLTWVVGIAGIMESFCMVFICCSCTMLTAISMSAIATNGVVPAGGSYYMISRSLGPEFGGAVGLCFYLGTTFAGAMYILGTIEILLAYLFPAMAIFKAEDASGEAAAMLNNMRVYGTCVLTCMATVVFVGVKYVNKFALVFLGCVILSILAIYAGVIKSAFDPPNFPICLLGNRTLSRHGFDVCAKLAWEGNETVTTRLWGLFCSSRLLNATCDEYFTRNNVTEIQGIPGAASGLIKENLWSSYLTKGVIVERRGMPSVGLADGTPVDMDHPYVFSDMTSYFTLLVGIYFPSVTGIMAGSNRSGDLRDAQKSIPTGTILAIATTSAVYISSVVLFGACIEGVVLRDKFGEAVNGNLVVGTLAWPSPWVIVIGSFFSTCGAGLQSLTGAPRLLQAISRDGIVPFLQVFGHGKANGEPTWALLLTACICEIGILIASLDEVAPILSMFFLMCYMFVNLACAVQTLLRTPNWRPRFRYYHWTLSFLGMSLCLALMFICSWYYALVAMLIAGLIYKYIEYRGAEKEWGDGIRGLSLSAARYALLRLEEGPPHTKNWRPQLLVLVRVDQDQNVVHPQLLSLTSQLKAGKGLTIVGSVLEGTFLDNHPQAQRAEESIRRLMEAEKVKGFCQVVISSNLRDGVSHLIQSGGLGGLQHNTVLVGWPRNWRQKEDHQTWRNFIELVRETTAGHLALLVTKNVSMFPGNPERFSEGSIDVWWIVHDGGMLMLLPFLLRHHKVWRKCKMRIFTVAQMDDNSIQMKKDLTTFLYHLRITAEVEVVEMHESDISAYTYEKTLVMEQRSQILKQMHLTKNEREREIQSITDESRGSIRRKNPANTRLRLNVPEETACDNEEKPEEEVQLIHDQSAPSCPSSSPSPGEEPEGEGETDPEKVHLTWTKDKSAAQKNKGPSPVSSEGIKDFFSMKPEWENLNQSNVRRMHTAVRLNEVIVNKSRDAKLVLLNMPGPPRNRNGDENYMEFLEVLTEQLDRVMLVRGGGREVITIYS
As to the kind of experiment: Antagonist activity of rat KCC2 transporter expressed in human SK-Hep cells assessed as inhibition of N-ethylmaleimide-mediated Rb+ influx after 10 mins by atomic absorption spectroscopy. It counts as functional, cell-based.
Details: not given
An outline of the steps: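 Rat KCC2 stably expressed in a selected clone. The co-transporter is activated with N-ethylmaleimide in the presence of the test compound, and Rb+ influx is started by adding 5 mM RbCl to the extracellular medium. Influx is stopped after 10 min by repeated washes. Intracellular Rb+ is measured by atomic absorption spectroscopy, and IC50 is reported.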
Turning to `CC(=O)N1CCCC1(Cc1ccccc1)C(=O)O` (centres undefined), the pIC50 is under 4.00.

`CCN1CCCC1(Cc1ccccc1)C(=O)OCc1ccccc1` (centres undefined): the pIC50 is under 4.00.

Consider `CC(=O)N1CCCC1(Cc1ccccc1)C(=O)OC(C)c1ccccc1` (centres undefined), for which the pIC50 is 5.40.

For the compound `CC(=O)N1CCCC1(Cc1ccccc1)C(=O)OCc1ccncc1` (centres undefined), the pIC50 was under 4.00.

As to `CCC1(C(=O)OCc2ccccc2)CCCN1C(C)=O` (centres undefined), the pIC50 was 4.10.

For the compound `CC(=O)N1CCCC1(Cc1ccccc1C#N)C(=O)OCc1ccccc1` (centres undefined), the pIC50 was 5.30.

As for `CC(=O)N1CCCC1(Cc1ccccc1)C(=O)N(C)Cc1ccccc1` (centres undefined), the pIC50 was 4.49.

As for `CC(=O)N1CCCC1(CCc1ccccc1)C(=O)OCc1ccccc1` (centres undefined), the pIC50 was 5.10.

In the case of `CC(=O)N1CCCC1(Cc1ccc(S(C)(=O)=O)cc1)C(=O)OCc1ccccc1` (single isomer, unassigned; (-)), the negative logarithm of the IC50 (pIC50) is 4.40.

As for `CC(=O)N1CCCC1(Cc1ccsc1)C(=O)OCc1ccccc1` (centres undefined), the pIC50 is 6.10.

On to `CC(=O)N1CCCC1(Cc1ccc(F)cc1C(F)(F)F)C(=O)OCc1ccccc1` (centres undefined), for which the pIC50 is 5.40.

Regarding `CC(=O)N1CCCC1(Cc1ccccc1)C(=O)OCc1cccc(Cl)c1` (centres undefined), the pIC50 is 5.60.

`CC(=O)N1CCCC1(Cc1ccc(Cl)cc1)C(=O)OCc1ccccc1` (centres undefined): the pIC50 is 6.49.

Regarding `O=C(OCc1ccccc1)C1(Cc2ccccc2)CCCN1` (centres undefined), the pIC50 is under 4.00.

As to `CC(=O)N1CCCC1(Cc1ccc(F)cc1)C(=O)OCc1ccccc1` (centres undefined), the pIC50 was 6.70.

For `CC(=O)N1CCCC1(Cc1ccc(C)cc1)C(=O)OCc1ccccc1` (centres undefined), the pIC50 was 6.10.

For `CC(=O)N1CCCC1(Cc1ccc(S(C)(=O)=O)cc1)C(=O)OCc1ccccc1` (single isomer, unassigned; (+)), the negative logarithm of the IC50 (pIC50) was 6.40.

For `CCNC(=O)N1CCCC1(Cc1ccccc1)C(=O)OCc1ccccc1` (centres undefined), the pIC50 is 5.70.

As to `CC(=O)N1CCCC1(Cc1ccccc1)C(=O)OCc1ccc(C)cc1` (centres undefined), the negative logarithm of the IC50 (pIC50) was 6.10.

Consider `COC(=O)N1CCCC1(Cc1ccccc1)C(=O)OCc1ccccc1` (centres undefined), for which the pIC50 was 6.40.

Regarding `O=C(c1ccccc1)N1CCCC1(Cc1ccccc1)C(=O)OCc1ccccc1` (centres undefined), the pIC50 was 5.40.

For `CC(=O)N1CCCC1(Cc1ccccc1)C(=O)OCc1ccccc1Cl` (centres undefined), the pIC50 was 5.22.

For the compound `CC(=O)N1CCCC1(Cc1ccccc1)C(=O)OCc1ccc(S(C)(=O)=O)cc1` (centres undefined), the pIC50 was under 4.00.

System in the next test: not listed separately
As to the kind of experiment: Antagonist activity to dog NKCC1 transporter expressed in MDCK cells assessed as inhibition of Cl- free medium-stimulated Rb+ influx at 100 uM after 45 mins by atomic absorption spectroscopy. It counts as functional, Canis lupus familiaris. As to conditions: Canis lupus familiaris, MDCK, 0.75 h. In a few lines: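 MDCK cells express endogenous canine NKCC1. NKCC1 is activated by incubating the cells for 2 h in Cl−-free medium. Rb+ influx is then stimulated for 45 min by adding 20 mM RbCl to the extracellular solution. Intracellular Rb+ is quantified by atomic absorption spectroscopy, and results are given as percent inhibition.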
In the case of `NS(=O)(=O)c1cc(C(=O)O)c(NCc2ccco2)cc1Cl` [FUROSEMIDE], the inhibition at 100 µM worked out at 100%.
